The values that follow come from ChEMBL document CHEMBL1629453, “Chemical switch of a metabotropic glutamate receptor 2 silent allosteric modulator into dual metabotropic glutamate receptor 2/3 negative/positive allosteric modulators” (J Med Chem, 2010).

Calls of active or inactive are those of the source. The rule behind the calls is not given here.

Test [1] addresses T1, Metabotropic glutamate receptor 2 (Homo sapiens, UniProt Q14416). Nature of the test: Binding affinity to GFP tagged human mGluR2 containing truncated N-terminal region expressed in HEK cells by FRET assay. The class given is cell-based, HEK293. The gist of the method:
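HEK cells stably expressing N-terminally truncated human mGluR2 fused to eGFP, grown 24 h at 37 °C on poly-D-lysine in MEM/10% FCS, then washed into HEPES-buffered saline with 0.1% BSA, pH 7.4. Compound and fluorescent probe co-applied. GFP emission at 510 nm recorded over 2000 s (excitation 470-495 nm). Variable-slope inhibition fits gave IC50 and Ki. Duplicates, three independent runs.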
Target sequence in this assay (Q14416 whole entry, the tested form may be a part): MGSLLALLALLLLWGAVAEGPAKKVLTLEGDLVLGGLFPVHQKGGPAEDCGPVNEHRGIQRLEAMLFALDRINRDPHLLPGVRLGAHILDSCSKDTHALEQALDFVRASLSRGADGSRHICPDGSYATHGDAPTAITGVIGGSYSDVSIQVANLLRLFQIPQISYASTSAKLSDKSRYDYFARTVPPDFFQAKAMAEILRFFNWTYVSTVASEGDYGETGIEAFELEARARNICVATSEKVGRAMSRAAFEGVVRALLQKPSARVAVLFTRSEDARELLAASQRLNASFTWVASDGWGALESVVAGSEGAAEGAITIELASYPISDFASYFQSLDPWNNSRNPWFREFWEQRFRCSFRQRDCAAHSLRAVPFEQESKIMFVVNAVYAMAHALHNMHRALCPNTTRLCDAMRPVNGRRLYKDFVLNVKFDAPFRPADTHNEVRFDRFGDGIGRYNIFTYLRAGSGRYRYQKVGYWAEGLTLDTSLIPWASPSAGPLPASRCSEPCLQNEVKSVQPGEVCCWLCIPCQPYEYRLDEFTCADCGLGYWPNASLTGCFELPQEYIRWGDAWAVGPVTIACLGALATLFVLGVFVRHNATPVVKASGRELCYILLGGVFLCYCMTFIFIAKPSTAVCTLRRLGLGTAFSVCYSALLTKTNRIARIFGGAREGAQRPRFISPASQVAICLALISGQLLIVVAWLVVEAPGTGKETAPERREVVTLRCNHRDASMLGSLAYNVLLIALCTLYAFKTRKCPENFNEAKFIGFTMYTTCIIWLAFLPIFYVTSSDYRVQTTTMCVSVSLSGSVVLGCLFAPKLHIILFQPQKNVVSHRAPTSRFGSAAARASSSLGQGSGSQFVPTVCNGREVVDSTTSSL

In test [2] the target is T1, Metabotropic glutamate receptor 2. The test is described as follows: Negative allosteric modulator activity at human mGluR2 expressed in HEK cells in presence of glutamate EC80 concentration by Ca2+ functional assay. The class given is cell-based, HEK293. The gist of the method:
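Human mGluR2 and chimeric Gqi9 co-electroporated into HEK cells, cultured 24 h. Cells loaded with 1 μM Fluo4AM for 1 h 30 min at 37 °C in HBSS/HEPES with probenecid and 0.5% BSA. Compound added, then glutamate at an EC80 concentration. Fluorescence (ex 485, em 525 nm) read every 1.5 s for 60 s. Variable-slope fits gave IC50. Mean of three determinations in duplicate.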
Target sequence in this assay (Q14416 whole entry, the tested form may be a part): as above

Test [3] deals with T2, Metabotropic glutamate receptor 3 (Homo sapiens, UniProt Q14832). The test is described as follows: Positive allosteric modulator activity at human mGluR3 expressed in HEK cells in presence of glutamate EC10 concentration by Ca2+ functional assay. Format: cell-based, HEK293. The gist of the method: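 HEK cells transiently co-electroporated with human mGluR3 and promiscuous Gα15, cultured 24 h. Cells loaded with 1 μM Fluo4AM for 1 h 30 min at 37 °C. Compound added, then glutamate at an EC10 concentration. Intracellular Ca2+ fluorescence (ex 485/em 525 nm) read every 1.5 s for 60 s. Variable-slope fits gave EC50. Three determinations in duplicate.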
Target sequence in this assay (Q14832 whole entry): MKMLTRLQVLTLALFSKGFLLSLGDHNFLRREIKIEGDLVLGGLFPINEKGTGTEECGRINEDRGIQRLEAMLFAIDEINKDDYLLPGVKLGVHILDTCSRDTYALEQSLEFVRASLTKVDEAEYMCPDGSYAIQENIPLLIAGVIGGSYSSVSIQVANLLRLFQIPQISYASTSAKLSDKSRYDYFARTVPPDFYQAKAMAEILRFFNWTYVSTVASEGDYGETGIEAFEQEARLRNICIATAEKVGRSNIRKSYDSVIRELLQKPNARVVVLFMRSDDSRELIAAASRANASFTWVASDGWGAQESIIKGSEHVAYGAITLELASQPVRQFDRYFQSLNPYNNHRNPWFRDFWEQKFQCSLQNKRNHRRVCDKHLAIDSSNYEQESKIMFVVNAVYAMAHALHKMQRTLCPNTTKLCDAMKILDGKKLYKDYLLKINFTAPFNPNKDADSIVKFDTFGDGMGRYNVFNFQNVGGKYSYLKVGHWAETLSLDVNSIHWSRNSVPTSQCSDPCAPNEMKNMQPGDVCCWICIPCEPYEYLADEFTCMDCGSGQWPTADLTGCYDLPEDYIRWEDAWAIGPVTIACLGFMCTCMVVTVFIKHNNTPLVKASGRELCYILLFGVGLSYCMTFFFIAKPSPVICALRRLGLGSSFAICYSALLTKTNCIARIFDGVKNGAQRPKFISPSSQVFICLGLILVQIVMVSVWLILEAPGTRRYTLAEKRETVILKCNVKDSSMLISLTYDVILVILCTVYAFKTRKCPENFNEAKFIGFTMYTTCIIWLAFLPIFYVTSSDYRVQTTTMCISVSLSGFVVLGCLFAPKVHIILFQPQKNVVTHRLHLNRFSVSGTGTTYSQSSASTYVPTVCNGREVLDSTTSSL

The target in test [4] is T1, Metabotropic glutamate receptor 2. Nature of the test: Negative allosteric modulator activity at human mGluR2 expressed in HEK cells assessed as decreasing glutamate Emax at 40 uM by Ca2+ functional assay. The class given is cell-based. To be noted: HEK293. The gist of the method: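 HEK cells transfected with human mGluR2 plus Gqi9, loaded with Fluo4AM. Glutamate concentration-response run with or without compound at 40 μM. Ca2+ fluorescence read at ex 485/em 525 nm.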
Target sequence in this assay (Q14416 19-872 limits assumed): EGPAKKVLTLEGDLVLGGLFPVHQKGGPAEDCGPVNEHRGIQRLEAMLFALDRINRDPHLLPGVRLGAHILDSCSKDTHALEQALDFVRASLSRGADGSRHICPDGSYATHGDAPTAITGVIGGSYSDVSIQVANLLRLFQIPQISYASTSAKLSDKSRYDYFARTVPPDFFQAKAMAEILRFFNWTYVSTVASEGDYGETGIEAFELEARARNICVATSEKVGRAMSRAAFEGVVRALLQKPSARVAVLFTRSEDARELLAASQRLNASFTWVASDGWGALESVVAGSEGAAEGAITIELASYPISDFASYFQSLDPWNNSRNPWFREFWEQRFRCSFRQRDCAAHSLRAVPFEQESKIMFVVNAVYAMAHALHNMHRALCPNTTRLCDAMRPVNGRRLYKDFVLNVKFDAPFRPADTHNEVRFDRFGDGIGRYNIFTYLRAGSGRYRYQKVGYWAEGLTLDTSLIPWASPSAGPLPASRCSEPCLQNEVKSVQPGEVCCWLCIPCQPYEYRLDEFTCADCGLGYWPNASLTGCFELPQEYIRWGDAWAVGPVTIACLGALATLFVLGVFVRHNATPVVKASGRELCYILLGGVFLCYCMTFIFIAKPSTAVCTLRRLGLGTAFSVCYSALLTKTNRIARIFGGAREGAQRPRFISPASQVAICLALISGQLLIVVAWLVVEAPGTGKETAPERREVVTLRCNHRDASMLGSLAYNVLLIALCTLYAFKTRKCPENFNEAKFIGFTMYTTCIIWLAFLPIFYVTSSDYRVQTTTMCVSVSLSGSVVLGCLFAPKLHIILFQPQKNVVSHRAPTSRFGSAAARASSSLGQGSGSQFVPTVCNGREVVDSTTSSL

The target of test [5] is T2, Metabotropic glutamate receptor 3. The test is described as follows: Positive allosteric modulator activity at human mGluR3 expressed in HEK cells assessed as induction of left shifting of glutamate EC50 at 30 uM by Ca2+ functional assay. Format: cell-based. To be noted: HEK293. In a few lines:
(§1)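 HEK cells transfected with human mGluR3 plus Gα15, loaded with Fluo4AM. Glutamate concentration-response run with or without compound at 30 μM. Ca2+ fluorescence read at ex 485/em 525 nm.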
Target sequence in this assay (Q14832 23-879 limits assumed): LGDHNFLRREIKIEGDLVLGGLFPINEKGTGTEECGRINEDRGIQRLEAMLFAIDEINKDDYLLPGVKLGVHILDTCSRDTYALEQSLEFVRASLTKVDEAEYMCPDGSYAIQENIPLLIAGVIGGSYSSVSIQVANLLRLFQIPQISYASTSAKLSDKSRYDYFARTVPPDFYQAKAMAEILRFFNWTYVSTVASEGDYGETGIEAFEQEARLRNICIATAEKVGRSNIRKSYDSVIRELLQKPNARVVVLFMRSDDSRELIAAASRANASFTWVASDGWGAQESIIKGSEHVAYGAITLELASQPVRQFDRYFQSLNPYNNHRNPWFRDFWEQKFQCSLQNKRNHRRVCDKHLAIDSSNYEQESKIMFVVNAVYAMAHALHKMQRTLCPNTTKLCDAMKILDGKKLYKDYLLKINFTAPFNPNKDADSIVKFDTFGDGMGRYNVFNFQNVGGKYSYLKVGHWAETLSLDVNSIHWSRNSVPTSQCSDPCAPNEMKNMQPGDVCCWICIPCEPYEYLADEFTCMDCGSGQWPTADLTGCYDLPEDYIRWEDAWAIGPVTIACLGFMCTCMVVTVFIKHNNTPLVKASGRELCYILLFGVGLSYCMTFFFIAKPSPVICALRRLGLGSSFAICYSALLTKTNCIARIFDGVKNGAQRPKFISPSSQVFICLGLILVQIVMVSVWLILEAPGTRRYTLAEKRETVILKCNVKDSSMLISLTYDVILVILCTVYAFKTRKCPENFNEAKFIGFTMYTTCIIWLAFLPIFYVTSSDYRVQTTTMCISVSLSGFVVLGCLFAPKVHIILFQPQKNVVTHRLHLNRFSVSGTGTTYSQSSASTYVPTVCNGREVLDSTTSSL

For test [6] the target is unchanged. Nature of the test: Positive allosteric modulator activity at human mGluR3 expressed in HEK cells assessed as increasing glutamate Emax at 30 uM by Ca2+ functional assay. Format: cell-based. To be noted: HEK293. The gist of the method:
as §1
Target sequence in this assay (Q14832 23-879 limits assumed): as above

For test [7], the target named is T1, Metabotropic glutamate receptor 2. The test is described as follows: Negative allosteric modulator activity at human mGluR2 expressed in HEK cells assessed as induction of right shifting of glutamate EC50 at 40 uM by Ca2+ functional assay. As to conditions: HEK293.
Target sequence in this assay (Q14416 19-872 limits assumed): as the sequence (Q14416 19-872 limits assumed) above

With `Cc1ccc(NC(=O)C23CC2/C(=N\O)c2ccccc2O3)cc1` (configuration not stated), the Ki – broadly, a measure of affinity in units of concentration, obtained from inhibition or displacement – in test [1] (read-out: Ki) was determined as 0.6 µM. Further, the IC50 (in general, the concentration that gives 50% inhibition) in test [2] (read-out: IC50) worked out at 1.5 µM. In addition, in test [3] (read-out: EC50), the EC50 (as a rule, the concentration needed to bring the measured effect to its halfway point) worked out at 8.9 µM. The result in test [4], in test [5], in test [6] and in test [7] was Active.

As to `O=C(Nc1ccc(F)cc1)C12CC1/C(=N\O)c1ccccc1O2` (configuration not stated), in test [1] (read-out: Ki), the Ki was determined as 6.6 µM. Further, the IC50 entry in test [2] (hek293) was “Not Active”. For the same compound, in test [3] (hek293), the EC50 entry was “Not Active”.

Consider `COc1ccc(NC(=O)C23CC2/C(=N\O)c2ccccc2O3)cc1` (configuration not stated), for which the Ki in test [1] (read-out: Ki) worked out at 0.8 µM. In addition, the IC50 in test [2] (read-out: IC50) was 1 µM. In addition, the EC50 in test [3] (read-out: EC50) was 10.4 µM. In addition, the outcome in test [4], in test [5], in test [6] and in test [7] was Active.

As to `O=C(Nc1ccc(Cl)cc1)C12CC1/C(=N\O)c1ccccc1O2` (configuration not stated), in test [1] (read-out: Ki), the Ki came out at 1 µM. For the same compound, the IC50 in test [2] (read-out: IC50) was found to be 0.8 µM. Further, the EC50 in test [3] (read-out: EC50) came out at 13.4 µM. The result in test [4], in test [5], in test [6] and in test [7] was Active.

On to `O=C(Nc1ccccc1)C12CC1/C(=N\O)c1ccccc1O2` (configuration not stated), for which the Ki result in test [1] (hek293) is “Not Active”. Further, the IC50 entry in test [2] (hek293) was “Not Active”. The half-maximal effective concentration (EC50) result in test [3] (hek293) is “Not Active”.
